Test results reported in ChEMBL document CHEMBL1157183, “Synthesis and discovery of a novel pyrazole derivative as an inhibitor of apoptosis through modulating integrin beta4, ROS, and p53 levels in vascular endothelial cells” (2008).
The source made the active and inactive calls. The rule behind the calls is not given here.

Columns and labels:
[1] = tested on: HUVEC; experiment: Decrease in serum and FGF2 deprivation-induced p53 level in HUVEC cells; format: functional, cell-based; conditions: Homo sapiens
In short: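 Serum/FGF-2-deprived HUVECs (basal M199) received 25 µM for 12, 24 and 48 h. Comparators were cells in M199 with 20% FBS and 70 ng/mL FGF-2 and untreated deprived cells. p53 was detected by immunofluorescence with rabbit anti-human p53 and FITC-IgG secondary, semiquantified as relative intensity by confocal microscopy; n = 3.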

[2] = tested on: HUVEC; experiment: Increase in cell viability of HUVEC cells at 25 uM; format: functional, cell-based; conditions: Homo sapiens
In short: (§1)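 Sub-confluent HUVECs, passages 10–20, were washed and cultured in M199 without serum and FGF-2. They were treated at 5, 10, 20, 25, 50 and 100 µM (DMSO vehicle at a non-toxic final level). Viability was measured by MTT at 24 and 48 h against deprived control and full-medium normal cells; n = 3.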

[3] = tested on: HUVEC; experiment: Decrease in integrin beta4 level in HUVEC cells at 25 uM after 24 hrs in absence of serum and FGF2; format: functional, Homo sapiens
In short: (§2)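 HUVECs, passages 10–20, grown to sub-confluence, washed and switched to basal M199 without FBS and FGF-2; 25 µM in DMSO for 12, 24 or 48 h. Comparators were cells kept in M199 with 20% FBS plus 70 ng/mL FGF-2 and cells in basal medium alone. Immunofluorescence used rabbit anti-human integrin β4 and FITC-IgG secondary, read by laser scanning confocal microscopy as relative fluorescence intensity; n = 3.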

[4] = tested on: HUVEC; experiment: Inhibition of DNA fragmentation in HUVEC cells at 25 uM after 24 hrs by TUNEL assay; format: functional, cell-based; conditions: Homo sapiens
In short: (§3)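 TUNEL staining was done on HUVECs deprived of serum and FGF-2 (basal M199) and treated with 25 µM for 24 h. Apoptotic cells were quantified as a percentage from fluorescent micrographs, relative to deprived control and to cells in M199 with 20% FBS plus 70 ng/mL FGF-2.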

[5] = tested on: HUVEC; experiment: Decrease in integrin beta4 level in HUVEC cells at 25 uM after 48 hrs in absence of serum and FGF2; format: functional, Homo sapiens; in short: as §2
[6] = tested on: HUVEC; experiment: Reduction of serum and FGF2 deprivation-induced apoptosis in HUVEC cells at 25 uM after 24 hrs; format: functional, Homo sapiens; parameters: scale not given: the % may be the effect or the level left; in short: as §3
[7] = tested on: HUVEC; experiment: Decrease in serum and FGF2 deprivation-induced intracellular ROS level in HUVEC cells; format: functional, cell-based; conditions: Homo sapiens
In short: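 Intracellular ROS measured with the DCHF probe, which oxidises to fluorescent DCF. Cells were HUVECs in basal M199 lacking serum and FGF-2, exposed to 25 µM for 12, 24 and 48 h. Fluorescence was imaged by laser scanning confocal microscopy and expressed as relative DCF intensity per cell in the scanned area; n = 3.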

[8] = tested on: HUVEC; experiment: Induction of apoptosis in HUVEC cells at 100 uM by MTT assay; format: functional, cell-based; conditions: Homo sapiens; in short: as §1
[9] = tested on: HUVEC; experiment: Decrease in integrin beta4 level in HUVEC cells at 25 uM after 12 hrs in absence of serum and FGF2; format: functional, Homo sapiens; in short: as §2
[10] = tested on: HUVEC; experiment: Inhibition of nuclear DNA condensation in HUVEC cells at 25 uM after 24 hrs by acridine orange staining assay; format: functional, cell-based; conditions: Homo sapiens
In short: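 Serum/FGF-2-deprived HUVECs were treated with 25 µM for 24 h, then stained with acridine orange for 5 min. Nuclear condensation and fragmentation were examined by laser scanning confocal microscopy.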

[11] = tested on: HUVEC; experiment: Suppression of apoptosis in HUVEC cells at 25 uM by MTT assay; format: functional, cell-based; conditions: Homo sapiens; in short: as §1
[12] = tested on: HUVEC; experiment: Induction of apoptosis in HUVEC cells at 50 uM by MTT assay; format: functional, cell-based; conditions: Homo sapiens; in short: as §1

## CCOC(=O)c1c(-c2ccccc2Cl)nn(-c2ccccc2)c1C
[1]
  Activity: Active
[2]
  Activity: Active
[3]
  Flu intensity: 9.083
[4]
  Activity: Active
[5]
  Flu intensity: 13.14
[6]
  Activity: 19.16%
[7]
  Activity: Active
[8]
  Activity: Active
[9]
  Flu intensity: 6.307
[10]
  Activity: Active
[11]
  Activity: Active
[12]
  Activity: Active
